Bioassay records deposited in PubChem by several laboratories.
In the library only some 4.9% were active in any assay of this set; here they are far more common.
STAT1 inh – reduces IFN-gamma driven STAT1 reporter signal; NIH 3T3 STAT1-luciferase reporter, luminescence; inhibition, % at 5.5 µM; 0.35% of 200,000 active; AID 920;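 active = inhibition above a set limit, the mean inhibition across all tested compounds plus 3 SD, cut at about 34% in these data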;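 note: 0% = IFN-gamma with DMSO and 100% = IFN-gamma with 300 µM nifuroxazide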
STAT3 act – activators of IL-6 induced STAT3 signaling; U3A cells, IL-6 STAT3-luciferase reporter, luminescence; 100% = signal with IL-6 EC80 alone; activation (% of control), % at 5.6 µM; 0.91% of 190,000 active; AID 871;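 active = activation above the screen-wide mean of compound activation plus 3 SD, cut at about 130% in these data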;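 note: 0% = background luminescence of wells with medium and substrate only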
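Test system: STAT3-luciferase reporter U3A cells; Detection: reporter luminescence signal; Times: 1 h compound pre-exposure, 6 h IL-6 stimulation, 37 °C; Benchmarks: IL-6-only high control; Also added: IL-6 stimulus at 33 ng/mL final.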
STAT3 blocker – reduces IL-6 driven STAT3 reporter signal; 0.89% of 190,000 active; AID 862; inhibition, % at 5.5 µM; U3A cells, IL-6 STAT3-luciferase reporter, luminescence; host cell line lacks STAT1;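 active = inhibition above the mean inhibition across all screened compounds plus 3 SD, cut at about 44% in these data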;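 note: 0% = DMSO only wells and 100% = 100 µM nifuroxazide control wells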
APP 5'UTR act – APP 5'UTR luciferase reporter activation; SH-SY5Y APP 5'UTR luciferase reporter, luminescence; zero percent = DMSO vehicle wells; activation, % at 2 µM; 1% of 190,000 active; AID 1276;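 active = activation above a set limit, based on mean plus 3 SD of controls, cut at about 140% in these data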
STAT1 act – increases IFN-gamma driven STAT1 reporter signal | activation (% of control), % at 5.5 µM | NIH 3T3 STAT1-luciferase reporter, luminescence; 100% = IFN-gamma alone, no compound | 2.6% of 200,000 active | AID 932;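 active = activation above the screen-wide mean activation plus 3 SD, cut at about 130% in these data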;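 note: raw ratio to IFN-gamma control signal so 100% means no change and 0% no light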
NF-kB neuron act – compounds increasing NF-kB expression in human neuronal cells | NF-kB reporter expression; hits give high values | fold change at 12.5 µM | 1.6% of 190,000 active | AID 1239; in the data active = fold change above about 3.3
* marks the source's active call; other numbers are inactive results; . = not tested or not shown.

SMILES	STAT1 inh	STAT3 act	STAT3 blocker	APP 5'UTR act	STAT1 act	NF-kB neuron act
O=C(Oc1ccccc1/C=C\C(=O)c1cc2ccccc2o1)c1cccc(F)c1	-3	127	-32	76	102	4*
Cc1ccsc1/C=N/Nc1ncnc2nc[nH]c12	-43	91	12	39	138*	2
COc1ccc(C2C(C(=O)c3ccccc3)N3c4ccccc4C=CC3C2[N+](=O)[O-])cc1 (stereo not drawn)	0	133*	-38	10	99	1.5
O=C(NNC(=O)C1CCN(c2ncccn2)CC1)c1ccncc1	-3	103	4	-11	101	1.2
Cc1ccc(C(=O)NN(CCC(=O)NC(C)(C)C)C2=NS(=O)(=O)c3ccccc32)cc1	7	100	-3	18	94	1.1
Cn1c(-c2ccc3c(c2)OCO3)cnc1NCc1cccc(O)c1	-8	98	9	32	106	1.6
Nc1ccc(N2CCOCC2)cc1C(F)(F)F	2	106	-1	6	98	1.1
CC(=O)N1CC(=O)N=C1SCC(=O)Nc1nc(-c2ccccc2)c(-c2ccccc2)s1	3	98	3	25	98	1.2
COc1ccc(-c2ccc(=O)n(Cc3ccc([N+](=O)[O-])cc3)n2)cc1	13	134*	-39	-12	86	0.79
COC(=O)c1sccc1NC(=O)c1c(C)noc1C	-9	99	5	-12	108	1.1
O=C1C=C(NCCN2CCOCC2)C(=O)c2cnccc21	53*	28	83*	-13	52	0.26
Cc1ccccc1NC(=S)NNC(=O)c1csc2c1CCC(C)C2 (stereo not drawn)	8	78	30	180*	93	0.46
Cc1nn(Cc2ccccc2)c(Cl)c1C(=O)NCCc1ccccc1	-54	113	-9	91	149*	4.3*
CCN(CC)CCN(Cc1cc2ccc(C)cc2[nH]c1=O)C(=O)Nc1ccc(Cl)cc1	-3	107	-7	1	101	0.98
COc1cc(/C=N/N(C)c2ccccc2)ccc1O	-44	112	-9	179*	140*	10*
O=C(/C=C/c1ccc2c(c1)OCO2)Nc1cccnc1	-33	82	25	162*	128	0.99
CC/C(O)=C1\C(=O)CCCC1=NCc1nc2ccccc2[nH]1	13	92	11	9	86	1.6
Cc1ccccc1-c1nc2sc3c(c2c(=O)n1N)CCCC3	-50	104	-8	150*	146*	1.5
COCc1cc(C)nc2sc(C(=O)Nc3nccs3)c(N)c12	-35	105	-1	43	132*	1.5
CCOC(=O)/C(=C\Nc1ccc(OC(F)(F)F)cc1)Sc1ncc(C(F)(F)F)cc1Cl	7	96	12	.	94	0.91
O=C(Nc1ccccc1O)c1c(O)c2c([nH]c1=O)CCCC2	-8	107	-2	88	108	4.5*
Clc1ccccc1-c1nc(-c2ccccc2)n[nH]1	-35	120	-14	109	132*	4*
O=C(O)C1Cc2ccccc2CN1C(=O)CSc1nnc2ccccn12 (stereo not drawn)	-8	102	0	8	106	0.91
O=C(OCc1ccccc1Cl)c1ccc(-n2cnnc2)cc1	7	88	13	11	93	0.88
O=C(C[n+]1ccccc1)N/N=C/c1cccs1	-7	97	10	3	107	1.1
SMILES	STAT1 inh	STAT3 act	STAT3 blocker	APP 5'UTR act	STAT1 act	NF-kB neuron act
CSc1nc(C)cc(SCC(=O)N/N=C/c2ccccc2)n1	-10	100	4	10	109	1
Cc1[nH]n(-c2ccccc2)c(=O)c1/C=N/O	0	103	-1	10	100	1.2
CCC(=O)Nc1cc(-c2cc3ccccc3oc2=O)ccc1OC	-23	102	3	78	118	0.93
COc1ccc(-c2cn3cc(C)ccc3n2)cc1OC	-36	84	22	184*	134*	5.7*
O=C(Oc1ccccc1/C=C\C(=O)c1cc2ccccc2o1)c1ccccc1	16	107	-4	163*	86	5.7*
CN(C)c1ccc(N=c2sc3ccccc3n2C)cc1	-41	93	11	74	138*	4.6*
Nc1ncnc(Oc2ccccc2F)c1[N+](=O)[O-]	9	96	6	15	90	0.81
CN1CC2([N+](=O)[O-])CC=C(OCCO)C([N+](=O)[O-])(C1)C2 (stereo not drawn)	-5	107	-11	3	104	1
C/C(=N\NC(=O)c1ccc(N/N=C(\C)c2ccncc2)cc1)c1ccncc1	-10	89	19	-7	108	1.1
CCOc1ccc2ccccc2c1/C=N/NC(=O)CNC(=O)Cc1ccccc1	1	98	3	0	100	0.92
CCNc1nc(SCC(=O)OC)nc(N(C)C)n1	0	101	8	-9	100	1.3
CC1CC1C(=O)Nc1nc(-c2ccc(Cl)s2)cs1 (stereo not drawn)	10	83	24	15	90	1.1
CCOc1ccc(OCCn2nnc3ccccc3c2=O)cc1	-29	93	11	44	125	4.6*
O=C1C2C(c3ccccc3)C=CC(c3ccccc3)C2C(=O)N1c1ccccn1 (stereo not drawn)	3	93	11	-21	98	1.4
COc1cc(C2C(C#N)=C(N)Oc3cc(O)ccc32)cc2c1OCO2 (stereo not drawn)	-7	102	2	5	105	1.1
O=C1CSC(=S)N1Cc1cccnc1	22	91	13	3	79	4.8*
Cc1cc(Cl)ccc1OCc1cn2cccnc2n1	-36	91	17	94	133*	3
O=C(Nc1nc2cc3c(cc2s1)OCO3)C1=COCCO1	49*	26	86*	75	55	1.9
Clc1ccc(-c2cc(CSc3ccccc3)on2)cc1	-40	99	7	.	136*	6.2*
Brc1ccc(-n2cc(-c3ccccc3)c3c(NN4CCOCC4)ncnc32)cc1	0	96	4	5	100	0.59
O=C(Oc1ccccc1N1C(=O)C2CC=CCC2C1=O)c1ccc(Br)cc1 (stereo not drawn)	10	101	-7	-4	91	1.4
CC(=O)c1cc(NC(=O)c2ccccc2)c(=O)oc1C	4	92	9	9	96	6.1*
CCCCC(O)(CCCC)C(=O)NN(C(=O)OCC)c1ccccc1	-3	99	-4	12	102	1.1
Cc1ccc(-n2nc3ccc(NC(=O)C(C)C)cc3n2)cc1	-40	85	22	194*	135*	3.2
Cn1[nH]c(C(F)(F)F)c(C=Nc2ccc(Cl)cc2)c1=O	0	95	9	182*	99	1.2
CC1=CC(=O)C=C(C)C1=NOS(=O)(=O)c1ccccc1	9	103	-2	-80	91	4*
